Data as given in article PMC2925318 (Tetrahedron, 2010).

Target: Concanavalin A (Con A) (Canavalia ensiformis, UniProt P02866)
Assay type: binding
Method in brief: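 Gold chip with mixed carboxyl/hydroxyl dithiol monolayer, aminoethoxyethyl mannoside coupled by EDC/NHS; hydroxyl-only reference flowcell. Con A (2 μM monomer) mixed 1:1 with test compound, equilibrated ≥1 h, then injected at 10 μL/min in 10 mM PBS pH 7.4, 25 °C. Methyl-mannose/HCl regeneration. Glycodendrimers run in triplicate, 2-fold series 50 μg/mL–39 ng/mL. Double-referenced equilibrium responses were fitted to a four-parameter logistic to give IC50.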

Chain of Concanavalin A (Con A) (P02866 164-281 limits assumed): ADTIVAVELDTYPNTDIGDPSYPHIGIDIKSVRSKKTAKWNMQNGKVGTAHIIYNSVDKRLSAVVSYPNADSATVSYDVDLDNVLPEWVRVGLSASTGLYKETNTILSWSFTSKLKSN
Chain of Concanavalin A (Con A) (P02866 30-148 limits assumed): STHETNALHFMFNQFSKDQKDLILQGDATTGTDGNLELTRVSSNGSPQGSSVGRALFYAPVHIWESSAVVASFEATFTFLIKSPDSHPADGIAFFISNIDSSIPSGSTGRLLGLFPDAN

CO[C@H]1O[C@H](CO)[C@@H](O)[C@H](O)[C@@H]1O [Methyl mannose]
IC50: 240 µM
